In paper PMC5570473 (Nature chemical biology, 2017):
Like-named read-outs stand apart in the source and are kept apart here. Peptide text beside a SMILES is read from it. * marks the point of attachment. Cbz = O=C(OCc1ccccc1)*

Tests used:
[1] = target: Rpn11•Rpn8 heterodimer (Saccharomyces cerevisiae, UniProt P43588); test: Rpn11•Rpn8 di-Ub cleavage assay; format: biochemical; details: 40 μM, 20 μM or 10 μM
Summary of the method: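 Purified Rpn11•Rpn8 dimer (5 μM) was incubated at 30°C with K48-linked di-ubiquitin and varying test compound concentrations. The buffer was 40 mM HEPES pH 7.5, 100 mM NaCl, 100 mM KCl, 5% glycerol.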

[2] = target: Rpn11 (Homo sapiens, UniProt O00487); test: In vitro Rpn11 activity assay; format: biochemical; details: for effect of Zn(cyclen)^2+ on IC50 for Rpn11: 100 μM Zn(cyclen)^2+ present
[3] = mice ref 49; cited from earlier work
[4] = system: A549 cells; test: Aggresome formation and clearance assay; format: cell-based, human; details: for aggresome formation (ubiquitin, HDAC6, p62/SQSTM1 staining): 15 hours
Summary of the method: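 A549 cells were loaded with 5 μM MG132 for 15 h, washed free of it, then held ± a range of test compound concentrations for 24 h. They were fixed in 4% paraformaldehyde, permeabilised with 0.2% Triton X-100, blocked in 5% FBS/0.1% Triton X-100, immunostained for ubiquitin, HDAC6 or p62/SQSTM1, and imaged.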

[5] = system: Hela cells stably expressing Ub^G76V-GFP; test: Ub^G76V-GFP accumulation assay; format: cell-based; details: for accumulation of Ub^G76V-GFP: 5 μM, 4 hours
[6] = system: angiomotin K481 ubiquitination in 293T cells; test: Quantitative ubiquitination site profiling; format: cell-based, human; details: 8 hours, 10 μM capzimin or 1 μM BTZ
Summary of the method: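 SILAC-labelled HEK293T cells were grown in Arg/Lys-free DMEM with 10% dialysed FBS, 1 mM pyruvate and 10 mg/L proline. At 80–90% confluence they were treated 8 h with 10 μM test compound (n=3), 1 μM bortezomib (n=4) or DMSO. Cells were trypsinised and pooled from three plates per treatment. Lysates were trypsin-digested with NEM alkylation, K-ε-GlyGly peptides enriched by antibody, and analysed by LC-MS.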

[7] = system: WT or nfe2l1^−/− MEF cells; test: Cell growth inhibition in WT versus Nrf1 knockout MEF cells; format: cell-based; details: 72 hours
[8] = system: NCI panel of 60 cancer cell lines; test: NCI panel of 60 cancer cell lines; format: cell-based; details: Homo sapiens, read-out: median GI50 NCI 60 panel
[9] = system: MCF7 (breast cancer); test: NCI 60 panel, MCF7; format: cell-based; details: Homo sapiens, MCF7, read-out: GI50 MCF7
[10] = system: MMP12; test: MMP activity assay; format: biochemical, human
[11] = target: BRCC36 (Homo sapiens, UniProt P46736); test: In vitro BRCC36 activity assay; format: biochemical
Summary of the method: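 BRISC complex (BRCC36, KIAA0157, BRCC45, MERIT40) was co-expressed in insect cells and purified to >95% by affinity and size exclusion. 1 nM BRISC was reacted with 80 nM DiUbK63-TAMRA, monitoring TAMRA fluorescence (ex 540/em 590 nm). Data were normalised to DMSO and fitted for IC50. With substrate far below KM, IC50 approximates Ki.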

[12] = system: HCT116 cells; test: Immunoblot of UPS substrates, UPR and apoptosis markers; format: cell-based
Summary of the method: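 HCT116 cells were treated 6 h with 2 or 10 μM test compound, alongside 1 μM bortezomib, 10 μM CB5083 or 2 μg/ml tunicamycin. Lysates were immunoblotted for ubiquitin, p53, Hif1α, PERK, BiP, XBP1s, CHOP and GAPDH. For apoptosis, HCT116 cells were treated 24 h and blotted for PARP1, caspase3, pH2AX and GAPDH.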

[13] = system: HDAC6; test: HDAC 6 activity assay; format: biochemical
[14] = system: K562 cell line (leukemia); test: NCI 60 panel, K562 cell line; format: cell-based; details: Homo sapiens, K562, read-out: GI50 K562
[15] = system: WT or bortezomib-resistant RPE1 cells; test: Cell growth inhibition in WT and bortezomib-resistant RPE1 cells; format: cell-based; details: 72 hours
Summary of the method: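 WT and bortezomib-resistant RPE1 cells received a concentration series of test compound for 72 h before CellTiter-Glo addition. Luminescence was normalised to DMSO control and fitted to a dose-response equation for GI50. Data are n=3 wells, from one representative of 3 independent experiments.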

[16] = system: MMP2; test: MMP activity assay; format: biochemical, human
[17] = system: SR cell line (leukemia); test: NCI 60 panel, SR cell line; format: cell-based; details: Homo sapiens, read-out: GI50 SR
[18] = system: HEK293T cells; test: Cellular imaging with optical zinc sensor; format: cell-based; details: 10 μM
Summary of the method: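 HEK293T cells were transfected with a FRET zinc sensor and imaged 24–48 h later at 37°C/5% CO2 in phosphate-free HEPES-buffered HBSS, pH 7.4, with frames every minute. After 5 min resting FRET, 10 μM test compound or 0.5% DMSO was added (n=11 cells each). Calibration used 50 μM TPA, then 0.75 μM pyrithione plus 12 μM buffered zinc. Background-corrected FRET/CFP ratios were normalised to resting; error bars SEM.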

[19] = system: angiomotin in 293T cells; test: Pulldown of polyubiquitylated protein; format: cell-based; details: 8 hours
Summary of the method: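 293T cells were treated 8 h with test compound, bortezomib or DMSO. Lysis was in 40 mM Tris-HCl pH 7.6, 5 mM NEM, 0.1% NP-40, followed by binding to TUBE2 agarose for 2 h at 4°C. Beads were washed three times in the same buffer with 150 mM NaCl, then eluted in SDS buffer. Eluates were immunoblotted for ubiquitin and angiomotin.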

[20] = system: HCT116 cells; test: Cell growth inhibition, CellTiter-Glo, 72 hours; format: cell-based; details: Homo sapiens, HCT-116, 72 h
Summary of the method: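 HCT116 cells were exposed to a test-compound concentration series for 72 h in normal or low-serum medium, then mixed with CellTiter-Glo. Luminescence was normalised to DMSO and a dose-response fit gave GI50. Data are n=3 wells, one representative of 3 independent experiments.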

[21] = target: AMSH (Homo sapiens, UniProt O95630); test: In vitro AMSH activity assay; format: biochemical
[22] = system: carbonic anhydrase II; test: hCAII activity assay; format: biochemical, human
[23] = system: NCI-H460 (non-small cell lung cancer); test: NCI 60 panel, NCI-H460; format: cell-based; details: Homo sapiens, NCI-H460, read-out: GI50 NCI-H460
[24] = target: glyoxalase I (GLO1) (Homo sapiens, UniProt Q04760); test: Human Glyoxalase 1 assay; format: biochemical
Summary of the method: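 Recombinant human GLO1 (40 ng) was preincubated 15–20 min with inhibitor in 100 mM sodium phosphate, pH 7.0. Substrate was then added, formed by letting glutathione and methylglyoxal stand 20 min in buffer (≤5% DMSO final). A240 was read every minute for 8 min. Rates were compared with no-inhibitor controls after subtracting no-enzyme background.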

[25] = target: 26S proteasome (Saccharomyces cerevisiae, UniProt P43588); format: biochemical, yeast; details: 20 μM, purified proteasomes
Summary of the method: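 Alexa488-labelled Rpn10-I27V13Pext (100 nM) was incubated with 10 nM purified yeast 26S proteasome at 30°C, ± 20 μM test compound. Aliquots were taken at 0, 30, 60, 90 and 120 min into SDS sample buffer and resolved by SDS-PAGE. Intact substrate was quantified by fluorescence gel imaging (488/520 nm).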

Rpn11•Rpn8 heterodimer, sequence (P43588 2-239 limits assumed): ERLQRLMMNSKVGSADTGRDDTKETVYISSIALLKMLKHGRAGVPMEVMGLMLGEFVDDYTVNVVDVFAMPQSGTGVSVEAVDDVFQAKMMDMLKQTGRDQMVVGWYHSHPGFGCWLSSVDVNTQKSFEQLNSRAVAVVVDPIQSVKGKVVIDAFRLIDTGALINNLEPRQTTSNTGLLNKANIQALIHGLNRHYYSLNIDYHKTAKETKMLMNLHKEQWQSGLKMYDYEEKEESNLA
Rpn11•Rpn8 heterodimer, sequence (Q08723 1-179 partner limits assumed): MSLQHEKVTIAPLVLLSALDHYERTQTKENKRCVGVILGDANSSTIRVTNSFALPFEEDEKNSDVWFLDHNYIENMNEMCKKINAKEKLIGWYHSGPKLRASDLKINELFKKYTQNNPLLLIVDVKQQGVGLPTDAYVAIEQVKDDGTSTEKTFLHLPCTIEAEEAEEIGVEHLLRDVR
AMSH, sequence (O95630 whole entry): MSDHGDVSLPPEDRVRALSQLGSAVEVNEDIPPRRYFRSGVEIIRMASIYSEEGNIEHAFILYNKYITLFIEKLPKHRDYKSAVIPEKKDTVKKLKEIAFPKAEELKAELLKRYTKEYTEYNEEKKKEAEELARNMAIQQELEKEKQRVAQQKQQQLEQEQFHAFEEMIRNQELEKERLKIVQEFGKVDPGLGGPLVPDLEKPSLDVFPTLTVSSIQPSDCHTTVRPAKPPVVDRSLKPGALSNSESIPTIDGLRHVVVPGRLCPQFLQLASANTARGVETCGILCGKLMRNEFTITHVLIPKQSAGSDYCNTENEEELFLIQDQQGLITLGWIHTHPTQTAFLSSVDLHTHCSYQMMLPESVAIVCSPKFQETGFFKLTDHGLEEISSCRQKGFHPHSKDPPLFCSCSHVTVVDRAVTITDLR
glyoxalase I (GLO1), sequence (Q04760 2-184 limits assumed): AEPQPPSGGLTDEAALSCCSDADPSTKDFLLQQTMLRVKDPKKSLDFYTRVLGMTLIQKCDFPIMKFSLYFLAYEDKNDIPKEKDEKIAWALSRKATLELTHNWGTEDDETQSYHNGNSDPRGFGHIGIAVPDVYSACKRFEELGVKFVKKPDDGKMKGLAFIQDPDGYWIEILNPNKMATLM

Structure (SMILES): Sc1cccc2cccnc12 [8TQ, quinoline-8-thiol]
- inhibition of purified Rpn11•Rpn8 (K48 di-ubiquitin cleavage) [1]: inhibited purified Rpn11•Rpn8 heterodimer
- mode of inhibition of Rpn11 / 26S proteasome [2]: uncompetitive inhibition
- effect of Zn(cyclen)^2+ on IC50 for Rpn11 [2]: shifted the IC50 of both compounds to a higher value
- discrimination between Rpn11, BRCC36 and AMSH ([2]; details will be published elsewhere): did not distinguish between Rpn11, BRCC36, and AMSH
- inhibition at 200 µM ([2]; read-out: inhibition of Rpn11 activity in MBP library screen): > 50%
- oral bioavailability [3]: orally bioavailable
- tolerability [3]: tolerated
- clearance of MG132-induced aggresomes after MG132 removal and compound addition [4]: not cleared

Structure (SMILES): O=C(Sc1cccc2cccnc12)c1ccccc1Br [H18, S-(Quinolin-8-yl) 2-bromobenzothioate]
- effect of Zn(cyclen)^2+ on IC50 for Rpn11 [2]: shifted the IC50 of both compounds to a higher value

Structure (SMILES): CC(C)C[C@@H](C=O)NC(=O)[C@H](CC(C)C)NC(=O)[C@H](CC(C)C)NC(=O)OCc1ccccc1 [MG132, reference compound] (Cbz-Leu-Leu-Leu-aldehyde)
- accumulation of Ub^G76V-GFP [5]: strong accumulation
- aggresome formation (ubiquitin, HDAC6, p62/SQSTM1 staining) [4]: punctate staining characteristic of aggresomes

Structure (SMILES): CC(C)C[C@H](NC(=O)[C@H](Cc1ccccc1)NC(=O)c1cnccn1)B(O)O [bortezomib, reference compound]
- up-regulation of angiomotin ubiquitination at K481 [6]: 2.4 fold
- sensitivity of Nrf1^−/− cell line compared to WT MEF [7]: more sensitive

Structure (SMILES): O=C(NCCc1nccs1)c1cnc2c(SSc3cccc4cc(C(=O)NCCc5nccs5)cnc34)cccc2c1 [capzimin]
- GI50 [8]: 3.3 µM
- up-regulation of angiomotin ubiquitination at K481 [6]: ~ 16 fold
- GI50 [9]: 1000 nM
- preference for inhibiting Rpn11 compared to MMP12 [10]: > 2 log
- mode of inhibition of BRCC36 [11]: competitive inhibitor
- inhibition of purified Rpn11•Rpn8 (K48 di-ubiquitin cleavage) [1]: acted directly on Rpn11•Rpn8
- mode of inhibition of Rpn11 / 26S proteasome [2]: uncompetitive inhibitor
- effect on Nedd8-conjugated Cul1 (cellular Csn5) [12]: little effect
- accumulation of ubiquitin conjugates and proteasome substrates p53, Hif1α, Nrf2 ([12]; 2 or 10 μM, 6 hours): caused accumulation
- apoptosis (processed caspase 3, cleaved PARP) ([12]; 24 hours): induced apoptosis
- unfolded protein response (phosphorylated PERK, XBP1s, CHOP) ([12]; HCT116 and 293T cells): provoked a UPR response
- preference for inhibiting Rpn11 compared to HDAC6 [13]: > 2 log
- GI50 [14]: 1000 nM
- GI50 against WT versus bortezomib-resistant retinal pigment epithelial cells [15]: same GI50
- sensitivity of Nrf1^−/− cell line compared to WT MEF [7]: more sensitive
- preference for inhibiting Rpn11 compared to MMP2 [16]: > 2 log
- accumulation of Ub^G76V-GFP [5]: strong accumulation
- reversibility of inhibitory effect ([5]; after washout): reversible after washout
- GI50 [17]: 670 nM
- reduction in total cellular zinc [18]: ≤ 5%
- accumulation of high molecular weight species of angiomotin [19]: strong accumulation
- GI50 ([20]; read-out: GI50 HCT116): ~2000 nM
- GI50 ([20]; read-out: GI50 HCT116 low serum): 600 nM
- mode of inhibition of AMSH [21]: competitive inhibitor
- preference for inhibiting Rpn11 compared to carbonic anhydrase II [22]: > 2 log
- aggresome formation (ubiquitin, HDAC6, p62/SQSTM1 staining) [4]: punctate staining characteristic of aggresomes
- GI50 [23]: 700 nM
- IC50 [24]: 43 µM
- influence on degradation of ubiquitin-independent substrate Rpn10-127^V13Pext [25]: no influence
